Values joined by “and” are separate entries in the source; they are usually repeats but may differ in a detail not shown here. Equal entries are not always repeated. One block for each molecule: values may come before it. Active and inactive are the calls of the source. The rule behind the calls is not given here.
Assays:
[1] = molecular target: Adenosine receptors; A1 & A3 (Rattus norvegicus) (UniProt P25099+P28647); test: Ratio of the binding affinities against rat brain A1 and A3 receptors, KiA1/KiA3.
[2] = molecular target: Adenosine receptor A2a and A3 (Rattus norvegicus) (UniProt P30543+P28647); test: Ratio of the binding affinities against rat brain A2a and A3 receptors, KiA2a/KiA3.
[3] = molecular target: T1, Adenosine receptor A3 (Rattus norvegicus) (UniProt P28647); test: Ability to inhibit the adenylyl cyclase in CHO cells stably transfected with rat Adenosine A3 receptor at the concentration of 100 uM; assay type: cell-based
T1 sequence (whole entry): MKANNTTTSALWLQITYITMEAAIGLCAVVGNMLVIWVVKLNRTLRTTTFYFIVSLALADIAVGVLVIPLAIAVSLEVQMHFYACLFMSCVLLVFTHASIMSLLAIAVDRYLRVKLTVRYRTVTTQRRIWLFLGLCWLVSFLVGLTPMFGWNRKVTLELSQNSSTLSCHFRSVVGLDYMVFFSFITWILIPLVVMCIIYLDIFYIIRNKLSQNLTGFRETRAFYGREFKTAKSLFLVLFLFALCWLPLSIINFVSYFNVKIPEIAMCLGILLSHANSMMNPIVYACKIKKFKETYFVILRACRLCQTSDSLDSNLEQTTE
Summary of the method: (§1)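 Adenylyl cyclase activity measured in membranes of CHO cells stably transfected with rat brain A3 receptor, following an earlier published method. […] Untransfected CHO cell membranes served as the control.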

[4] = molecular target: T1, Adenosine receptor A3 (Rattus norvegicus); test: Ability to inhibit the adenylyl cyclase in CHO cells stably transfected with rat Adenosine A3 receptor at the concentration of 20(uM); assay type: cell-based; summary of the method: as §1
[5] = molecular target: T1, Adenosine receptor A3 (Rattus norvegicus); test: Ratio of the concentration (20 uM) effecting adenylyl cyclase and binding affinity against rat brain A3 receptors
Summary of the method: (§2)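 This ratio is the adenylyl cyclase test concentration (20, 40 or 100 µM) divided by the A3 Ki. The Ki came from [125I]AB-MECA displacement in membranes of CHO cells expressing rat A3 receptor.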

[6] = molecular target: T1, Adenosine receptor A3 (Rattus norvegicus); test: Ratio of the concentration (100 uM) effecting adenylyl cyclase and binding affinity against rat brain A3 receptors.; summary of the method: as §2
[7] = molecular target: T1, Adenosine receptor A3 (Rattus norvegicus); test: Ability to inhibit the adenylyl cyclase in CHO cells stably transfected with rat Adenosine A3 receptor at the concentration of 40(uM); assay type: cell-based; summary of the method: as §1
Adenosine receptor A2a = Adenosine receptor A2a (Rattus norvegicus, UniProt P30543); test: Binding affinity against adenosine A2A receptor from rat brain.
Adenosine receptor A3 = molecular target: T2, Adenosine receptor A3 (Rattus norvegicus, UniProt P28647); test: Binding affinity against adenosine A3 receptor (rat) stably expressed in CHO cell membranes.
T2 sequence (P28647 whole entry): T1 sequence (whole entry)
Summary of the method: (§3)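 Rat brain A3 receptor was stably expressed in CHO cell membranes and labelled with [125I]AB-MECA at 0.3 nM final, in 50 mM Tris/10 mM MgCl2/1 mM EDTA, pH 8.26. Inhibitors were in DMSO, at no more than 2% final. Incubation was 1 h at 37 °C in duplicate, ended by filtration. Nonspecific binding was defined by 200 µM NECA.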

Adenosine receptor A1 = molecular target: T3, Adenosine receptor A1 (Rattus norvegicus, UniProt P25099); test: Binding affinity against adenosine A1 receptor from rat brain.
T3 sequence (P25099 whole entry): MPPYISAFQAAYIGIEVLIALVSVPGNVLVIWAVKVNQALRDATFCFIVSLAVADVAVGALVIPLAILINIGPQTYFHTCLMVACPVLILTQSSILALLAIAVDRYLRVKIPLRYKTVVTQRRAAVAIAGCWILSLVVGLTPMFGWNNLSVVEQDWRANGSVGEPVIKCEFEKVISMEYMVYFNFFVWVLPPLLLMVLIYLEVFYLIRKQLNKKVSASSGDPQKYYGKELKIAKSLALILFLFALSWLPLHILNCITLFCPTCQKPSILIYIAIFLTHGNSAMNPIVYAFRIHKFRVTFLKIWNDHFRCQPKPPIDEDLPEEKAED

[8] = molecular target: T1, Adenosine receptor A3 (Rattus norvegicus); details: CHO
[9] = molecular target: T1, Adenosine receptor A3 (Rattus norvegicus); details: CHO; remark: listed apart in the source
[10] = molecular target: T1, Adenosine receptor A3 (Rattus norvegicus); test: Ratio of the concentration (40 uM) effecting adenylyl cyclase and binding affinity against rat brain A3 receptors.; summary of the method: as §2
[11] = molecular target: T1, Adenosine receptor A3 (Rattus norvegicus); test: Ability to inhibit the adenylyl cyclase in CHO cells stably transfected with rat Adenosine A3 receptor at the dose of 40(uM); assay type: cell-based; summary of the method: as §1
[12] = molecular target: T1, Adenosine receptor A3 (Rattus norvegicus); test: Ratio of the concentration (40 uM) effecting adenylyl cyclase and binding affinity against rat brain Adenosine A3 receptor; summary of the method: as §2
[13] = molecular target: T1, Adenosine receptor A3 (Rattus norvegicus); test: Agonist elicited inhibition of adenylyl cyclase via rat Adenosine A3 receptor in transfected CHO cells and effect on IB-MECA was determined from dose response curves at the concentration of 40(uM); assay type: functional, cell-based
Summary of the method: (§4)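 CHO cell membranes stably transfected with rat A3 receptor were used to test for antagonism. Adenylyl cyclase inhibition was elicited by the A3 agonist IB-MECA across a dose-response curve, and test agent at 40 or 100 µM was checked for reversal of the agonist-induced inhibition. The cyclase measurement followed a previously described method.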

[14] = molecular target: T1, Adenosine receptor A3 (Rattus norvegicus); details: CHO; remark: listed apart in the source
[15] = molecular target: T1, Adenosine receptor A3 (Rattus norvegicus); test: Inhibition of Adenosine A3 receptor from rat brain; details: concentration not given here; summary of the method: as §3
[16] = molecular target: Adenosine receptor A2a (Rattus norvegicus) (UniProt P30543); test: Binding affinity against Adenosine A2A receptor from rat brain; design: concentration or dose not given beside the values; details: concentration not given here
Summary of the method: (§5)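 Rat A1 receptors came from cerebral cortical membranes with [3H]R-PIA, and rat A2a receptors came from striatal membranes with [3H]CGS 21680. Membranes were pretreated with adenosine deaminase (2 U/mL) for 30 min at 37 °C. Nonspecific binding was defined by 2-chloroadenosine at 10 µM (A1) and 200 µM (A2a).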

[17] = molecular target: T4, Adenosine receptor A1 (Rattus norvegicus) (UniProt P25099); test: Inhibition of Adenosine A1 receptor from rat brain.; details: concentration not given here; summary of the method: as §5
T4 sequence (whole entry): T3 sequence (P25099 whole entry)

[18] = molecular target: T1, Adenosine receptor A3 (Rattus norvegicus); test: Agonist elicited inhibition of adenylyl cyclase via rat Adenosine A3 receptor in transfected CHO cells and effect on IB-MECA was determined from dose response curves at the concentration of 100(uM); assay type: functional, cell-based; summary of the method: as §4

Adenosine receptor A2a, sequence (P30543 whole entry): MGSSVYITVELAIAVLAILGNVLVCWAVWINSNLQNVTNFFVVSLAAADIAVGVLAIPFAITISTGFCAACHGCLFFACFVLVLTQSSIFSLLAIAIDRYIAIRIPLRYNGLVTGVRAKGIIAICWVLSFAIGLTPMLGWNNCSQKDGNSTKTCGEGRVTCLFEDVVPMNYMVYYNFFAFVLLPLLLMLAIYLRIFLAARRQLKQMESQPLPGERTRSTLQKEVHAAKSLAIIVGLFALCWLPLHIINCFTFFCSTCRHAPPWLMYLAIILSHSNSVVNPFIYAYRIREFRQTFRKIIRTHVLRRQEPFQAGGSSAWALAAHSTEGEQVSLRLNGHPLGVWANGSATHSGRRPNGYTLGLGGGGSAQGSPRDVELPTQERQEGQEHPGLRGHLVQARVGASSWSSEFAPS
Adenosine receptor A2a (Rattus norvegicus), sequence (P30543 whole entry): as above
Adenosine receptor A2a and A3 (Rattus norvegicus), sequence (P30543 whole entry, looked up, one chain of several): as the sequence (P30543 whole entry) above

Ratio [1]: 0.032 | Ratio [2]: 0.1
SMILES: N#CCCCn1cnc2c(NCc3cccc(I)c3)ncnc21

Ratio [1]: 0.0088 | Ratio [2]: 0.053
SMILES: Cn1cnc2c(NCc3cccc(I)c3)nc(Cl)nc21

inhibition [3]: 27.8% | inhibition [4]: 25.7% and 18% | Ratio [5]: 3.3 | Ratio [1]: 0.067 | Ratio [2]: 4.7 | Ratio [6]: 17
SMILES: CNC(=O)[C@@H]1C[C@H](N=[N+]=[N-])[C@H](n2cnc3c(NCc4cccc(I)c4)nc(Cl)nc32)O1

inhibition [7]: 0% | Ki (Adenosine receptor A2a): 54.7 µM | Ki (Adenosine receptor A3): 6 µM | Ratio [1]: < 1 | Ratio [2]: < 1 | Ki (Adenosine receptor A1): 150 µM
SMILES: CC(O)[C@@H]1O[C@@H](n2cnc3c(N)ncnc32)[C@H](O)[C@@H]1O (stereo partly drawn)

inhibition [3]: 44.4% | Effect [8]: inactive | Effect [9]: inactive
SMILES: CNC(=O)[C@H]1O[C@@H](n2cnc3c(NCc4cccc(I)c4)ncnc32)[C@H](O)[C@@H]1O

Ratio [1]: 0.099 | Ratio [2]: 0.66
SMILES: CN(C)c1nc(NCc2cccc(I)c2)c2ncn(C)c2n1

inhibition [7]: 35.2% | Ratio [10]: 1200 | Ratio [1]: 31 | Ratio [2]: 140 | Ratio [6]: 3000
SMILES: CNC(=O)[C@@H]1C[C@@H](O)[C@H](n2cnc3c(NCc4cccc(I)c4)nc(Cl)nc32)O1

Ratio [1]: 0.12 | Ratio [2]: 0.046
SMILES: Cn1cnc2c(NCc3cccc(I)c3)ncnc21

inhibition [11]: 19.7% | Ratio [12]: 28
SMILES: CS[C@H]1OC(n2cnc3c(N)ncnc32)[C@H](O)[C@@H]1O (stereo partly drawn)

inhibition [7]: 7.5% and 10.8% | Ratio [10]: 1.3 | Ratio [1]: 0.37 | Ratio [2]: 7.1 | Effect [13]: 0
SMILES: CNC(=O)[C@@H]1CC[C@H](n2cnc3c(NCc4ccccc4)nc(Cl)nc32)O1

Ratio [1]: 0.67 | Ratio [2]: 3.7
SMILES: CNc1nc(NCc2cccc(I)c2)c2ncn(C)c2n1

Ratio [1]: 0.05 | Ratio [2]: 0.18
SMILES: Cn1cnc2c(NCc3cccc(I)c3)nc(NN)nc21

inhibition [3]: 11.2% | Ki (Adenosine receptor A2a): 98 µM | Ki (Adenosine receptor A3): 17.8 µM | Ratio [1]: 0.08 | Ratio [2]: 5.5 | Ki (Adenosine receptor A1): 1.42 µM | Ratio [6]: 5.6
SMILES: CNC(=O)[C@@H]1C[C@@H](F)[C@H](n2cnc3c(NCc4cccc(I)c4)nc(Cl)nc32)O1

inhibition [7]: 5.5% and 7.3% | Ki (Adenosine receptor A2a): 78.9 µM | Ki (Adenosine receptor A3): 8.59 µM | Ratio [10]: 4.6 | Ratio [1]: 0.16 | Ratio [2]: 9.2 | Ki (Adenosine receptor A1): 1.34 µM | Effect [14]: 0
SMILES: CSc1nc(NCc2cccc(I)c2)c2ncn(C[C@H](O)CO)c2n1

inhibition [15]: 30% | Ratio [1]: < 1 | Ratio [2]: < 1
SMILES: CCn1cnc2c(NC3CCCC3)ncnc21

Ratio [1]: 0.027 | Ratio [2]: 0.068
SMILES: COc1nc(NCc2cccc(I)c2)c2ncn(C)c2n1

Ratio [1]: 0.14 | Ratio [2]: 0.08
SMILES: Cn1cnc2c(NCc3cccc(I)c3)nc(N)nc21

inhibition [4]: 12.7% | Ratio [5]: 320 | Ratio [1]: 12 | Ratio [2]: 250
SMILES: CNC(=O)[C@@H]1C[C@@H](OC(C)=O)[C@H](n2cnc3c(NCc4cccc(I)c4)nc(Cl)nc32)O1

inhibition [16]: 9% | inhibition [17]: 17%
SMILES: O=C(O)Cn1cnc2c(NCc3cccc(I)c3)ncnc21

Ratio [1]: 0.55 | Ratio [2]: 0.76
SMILES: OC[C@@H](O)Cn1cnc2c(NCc3cccc(I)c3)ncnc21

inhibition [16]: 2%
SMILES: CNC(=O)[C@@H]1C[C@H](N)[C@H](n2cnc3c(NCc4cccc(I)c4)nc(Cl)nc32)O1

inhibition [7]: 16.1% | Ki (Adenosine receptor A3): 14 µM | Ki (Adenosine receptor A1): 24.2 µM
SMILES: Nc1nc(Cl)nc2c1ncn2[C@@H]1O[C@H](CO)[C@@H](O)[C@@H]1O

inhibition [7]: 5.9% | inhibition [15]: 57% | inhibition [16]: 60% | Effect [13]: 0
SMILES: CCCCCC[C@@H]([C@@H](C)O)n1cnc2c(N)ncnc21

Ratio [1]: 0.37 | Ratio [2]: 0.24
SMILES: OCCn1cnc2c(NCc3cccc(I)c3)ncnc21

Ki (Adenosine receptor A2a): 11 µM | Ki (Adenosine receptor A3): 1330 µM | Ratio [1]: 0.00041 | Ratio [2]: 0.0083
SMILES: Cn1cnc2c(NC3CCCC3)ncnc21

SMILES: CC(C)[Si]1(C(C)C)OC[C@H]2O[C@@H](n3cnc4c(NCc5cccc(I)c5)nc(Cl)nc43)[C@H](O)[C@@H]2O[Si](C(C)C)(C(C)C)O1
inhibition [3]: 8.7% | inhibition [16]: 18% | Ratio [1]: 5.1 | Ratio [2]: > 7 | Ratio [6]: 7.6

Ki (Adenosine receptor A3): 19.5 µM | inhibition [16]: 28.5% | Ratio [1]: 1.8 | Ratio [2]: > 1 | Ki (Adenosine receptor A1): 35.9 µM
SMILES: CNC(=O)[C@H]1C[C@@H](n2cnc3c(NCc4cccc(I)c4)ncnc32)[C@H](O)[C@@H]1O

Ratio [1]: 0.18 | Ratio [2]: 5.8
SMILES: CNC(=O)[C@@H]1C[C@@H](OS(C)(=O)=O)[C@H](n2cnc3c(NCc4cccc(I)c4)nc(Cl)nc32)O1

Ratio [1]: 15 | Ratio [2]: 71 | Ratio [6]: 8200
SMILES: CNC(=O)[C@H]1O[C@@H](n2cnc3c(NCc4cccc(I)c4)nc(Cl)nc32)[C@@H]2OC(=S)O[C@@H]21

inhibition [15]: 55% | inhibition [16]: 7% | inhibition [17]: 21%
SMILES: CNC(=O)C1OC(n2cnc3c(NC(=O)c4cccc(I)c4)nc(Cl)nc32)C(OC(=O)c2ccccc2)C1OC(=O)c1ccccc1 (stereo not drawn)

inhibition [3]: 19.5% | Effect [18]: 0 | Ratio [1]: 6.3 | Ratio [2]: 5.5 | Ratio [6]: 330
SMILES: CSc1nc(NCc2cccc(I)c2)c2ncn(C)c2n1

Ratio [1]: 0.0051 | Ratio [2]: 0.07
SMILES: Cn1cnc2c(NCc3cccc(I)c3)nc(Sc3ccncc3)nc21

From ChEMBL document CHEMBL1128362, “Structure-activity relationships of 9-alkyladenine and ribose-modified adenosine derivatives at rat A3 adenosine receptors” (J Med Chem, 1995)
